Screening data (PubChem)
DYRK1A inh: Dyrk1A (rat) kinase inhibition. ADP-Glo luminescence, NFATc1 peptide. 310,000 tested, 0.43% active. AID 504441. inhibition, % at 12.5 µM;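 note: plate controls were vehicle with enzyme for no effect and no enzyme for full effect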
dFosB activator: enhances mouse delta FosB homodimer DNA binding; purified delta FosB, TAMRA-CDK5 oligo fluorescence polarization; percent of positive-control signal above neutral wells; 340,000 tested, 0.99% active; activation, % at 25 µM; P13346;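 active = mean activation above about 17%, with every replicate also reaching it, limit read from the data, passing the limit was not always enough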
Target sequence (P13346 whole entry, looked up): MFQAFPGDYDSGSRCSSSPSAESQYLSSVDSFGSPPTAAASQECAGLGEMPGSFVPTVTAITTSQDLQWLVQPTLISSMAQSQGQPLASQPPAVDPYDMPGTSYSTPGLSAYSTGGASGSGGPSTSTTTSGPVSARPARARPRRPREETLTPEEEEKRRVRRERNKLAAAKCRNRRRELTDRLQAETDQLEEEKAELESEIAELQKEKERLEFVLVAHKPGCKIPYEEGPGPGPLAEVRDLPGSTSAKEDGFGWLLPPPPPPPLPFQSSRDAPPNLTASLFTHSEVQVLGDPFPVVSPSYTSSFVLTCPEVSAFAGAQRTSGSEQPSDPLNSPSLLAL
NSD2 HMT inh: NSD2 (human) methyltransferase inhibition. inhibition, % at 12.5 µM. NSD2 peptide methylation, AlphaScreen, 120 min. 310,000 tested, 0.54% active. O96028
CDK5 p35 inh: inhibitors of human CDK5/p35 kinase; inhibition, % at 10 µM; AID 488839; Q00535+Q15078; 330,000 tested, 0.01% active; Recombinant CDK5/p35, ADP-Glo luminescence, 60 min;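 active = highest replicate inhibition of at least 50% and at least 75% of replicates reaching 50%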;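 note: plate controls were DMSO neutral control for no effect and GW8510 at 10 µM for full effect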
SR-BI HDL uptake: blocks mouse SR-BI lipid uptake from DiI-HDL | Q61009 | ldlA[mSR-BI] CHO cells, DiI-HDL uptake fluorescence, 3 h | inhibition, % at 12.5 µM | 320,000 tested, 0.96% active;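 active = mean replicate inhibition of at least 70% and a set share of replicates each scoring 70 or more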;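 note: 0% = median of neutral control wells and 100% = median of positive control wells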
SR-BI uptake up: activators of SR-BI mediated HDL lipid uptake | 320,000 tested, 0.096% active | activation, % at 12.5 µM | CHO ldlA[mSR-BI] cells, DiI-HDL uptake fluorescence, 3 h; 100 = double the neutral-control signal;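 active = mean replicate activation of at least 60% and every replicate at or above 60%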;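 note: 0% = median plate neutral-control signal and 100% = twice that signal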
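Test system: SR-BI-overexpressing, LDLR-lacking CHO cells. Measured by: DiI fluorescence, bottom read. Medium: Ham's F12 with 0.5% BSA, HEPES 25 mM, pH 7.4. Timing: 3 h uptake period with compound, 37 °C.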
Dyrk1A artifact: counter-screen for Dyrk1A inhibitors: ADP-Glo luciferase artifacts | ADP-Glo luciferase artifact assay, no Dyrk1A, luminescence | AID 588348 | shares compounds with DYRK1A inh | AC50, µM (highest dose often 12 µM), without a hit: at the top dose activity change, negative = inhibition | 1,300 tested, under 10 active;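 active = fitted half-maximal dose AC50 no more than ten times the top valid tested dose, with luminescence dropping as dose rises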
Starred values were filed as active, the others as inactive; ? = inconclusive; . = not tested or not shown. Shown are actives, neighbours in structure and some others; about 2.5% of the full set was active somewhere. Cut-off read from the data, not from the text of the source, unless noted: active = inhibition above about 50%; inactive = the rest.

SMILES	DYRK1A inh	dFosB activator	NSD2 HMT inh	CDK5 p35 inh	SR-BI HDL uptake	SR-BI uptake up	Dyrk1A artifact
O=[N+]([O-])c1ccccc1-c1cc(-c2ccccc2O)n[nH]1	51*	-7	4	0	10	-10	11%
COc1ccc2cc3cc(C(=O)NCCC(C)C)oc3nc2c1	12	-18	-1	1	-3	3	.
Cc1cccc(-n2nc3c(c2NC(=O)CCC2CCCCC2)CS(=O)C3)c1C (stereo unspecified)	55*	-8	.	-1	-1	1	11%
Cc1ccc(NC(=O)Cn2nc(C(=O)Nc3ccc(C)cc3)ccc2=O)cc1	-7	?	4	-1	6	-6	.
CN=C1S/C(=C\c2ccc(O)c(Br)c2)C(=O)N1C	91*	-2	2	6	15	-15	4%
COc1ccccc1CC(=O)N1CCN(S(=O)(=O)c2ccccc2F)CC1	9	-7	1	1	-4	4	.
CC1(C)Cc2c(cnn2-c2ccc(F)cc2)C(NC(=O)CCc2ccncc2)C1 (stereo unspecified)	-6	-5	0	1	5	-5	.
Cc1nnc(NC(=O)c2cccc(S(=O)(=O)N3CCc4ccccc43)c2)s1	-12	-2	-1	-2	-19	19	.
Cc1ccc2c(c1)c1c3n2CCN(C(=O)C2CC2)C3CCC1 (stereo unspecified)	5	-1	.	2	0	0	.
C=CCn1c(SCC(=O)c2ccc(F)cc2)nnc1-c1ccc(F)cc1	.	.	0	.	.	.	.
O=C(Cc1ccc(NC(=O)C2CCCN(C(=O)C3CCCCC3)C2)cc1)Nc1cccc(C(=O)N2CCCC2)c1 (stereo unspecified)	.	-6	.	0	58	-58	.
Cc1ccc(C(=O)N/N=C\c2sccc2C)cn1	-4	0	0	2	-3	3	.
Oc1cccc2c(-c3nn[nH]n3)ccnc12	70*	1	.	-4	-8	8	12%
O=C(c1ccc(Cl)nc1)N1CCC(Cc2ccccc2)CC1	4	-9	2	1	-3	3	.
CCOC(=O)C1(Cc2ccccc2)CCN(Cc2ccccc2[N+](=O)[O-])CC1	.	.	-2	.	.	.	.
Cc1cc(=O)[nH]c(SCC(=O)c2ccc(Cl)cc2)n1	.	.	-2	.	.	.	.
COc1ccc([C@H]2/C=C\CN(Cc3ccc(N(C)C)cc3)[C@@H](C)C(=O)N2Cc2ccc(F)cc2)cc1	-5	-7	.	-1	1	-1	.
CCc1ccc2nc(NC(=O)C3CSC4(C)CCC(=O)N34)sc2c1 (stereo unspecified)	61*	-14	5	1	11	-11	10%
O=C(Nc1nc2ccccc2s1)c1ccc(OCC2CCCO2)cc1 (stereo unspecified)	57*	-22	0	1	41	-41	9%
CCc1cc(-c2[nH]ncc2-c2ccc3c(c2)OCO3)c(O)cc1O	52*	-4	14	2	54	-35	6%
O=C(CSc1nnnn1-c1ccc(O)cc1)Nc1ccc(N2CCOCC2)c(Cl)c1	51*	-8	0	0	-1	1	8%
O=C1OC(c2ccccc2)=C/C1=C/N1CCOCC1	-1	3	-3	-2	-26	26	.
COc1ccc(/C=C2/SC(=O)N(CCNC(=O)C3CC(=O)N(Cc4ccccc4)C3)C2=O)cc1 (stereo unspecified)	.	.	0	.	.	.	.
COCCNC(=O)c1cc2cc3ccc(OC)cc3nc2o1	58*	-19	-1	0	-12	12	10%
COc1cc(/C=C2/SC(=O)NC2=O)ccc1Oc1ccc([N+](=O)[O-])cc1[N+](=O)[O-]	80*	-1	3	1	.	.	9%
SMILES	DYRK1A inh	dFosB activator	NSD2 HMT inh	CDK5 p35 inh	SR-BI HDL uptake	SR-BI uptake up	Dyrk1A artifact
CCCOc1ccc(C2c3c(oc4cc(C)c(C)cc4c3=O)C(=O)N2CCCN(C)C)cc1OCC (stereo unspecified)	13	15	.	-1	-3	3	.
NC1=NC(=O)/C(=C\c2ccc(-c3ccc(Cl)cc3)o2)S1	58*	2	.	2	23	-23	7%
CC(C)CNC(=O)C(=O)NCC1OCCCN1S(=O)(=O)c1ccc2c(c1)OCCO2 (stereo unspecified)	-3	-1	-1	0	-3	3	.
O=C1NC[C@H](Cc2ccccc2)N(C[C@H]2CCCN2C[C@H](Cc2ccccc2)N2C[C@H](Cc3ccccc3)N(CC3CCCCCC3)C(=O)C2=O)C1=O	.	0	.	1	6	-6	.
Cn1c(=O)[nH]c2cc3ccccc3cc21	52*	-2	-7	1	-5	5	10%
O=C(O)c1cc2ccccc2c2cc(Br)ccc12	69*	-7	-1	-1	-19	19	8%
CC1CCc2c(C(=O)Nc3cccc(-c4nn[nH]n4)c3)csc2C1 (stereo unspecified)	67*	-12	12	-2	33	-33	10%
C[C@@H]1O[C@@H](O[C@H]2[C@H](O)[C@@H](O)[C@H](Oc3c(-c4ccc(O)c(O)c4)oc4cc(O)cc(O)c4c3=O)O[C@@H]2CO)[C@H](O)[C@H](O)[C@H]1O	52*	1	.	3	-13	13	7%
CSc1cccc(NC(=O)c2c(Cl)cnn2C)c1	53*	-3	.	0	19	-19	9%
N=C1S/C(=C\c2ccc(O)cc2)C(=O)N1c1ccc(F)cc1	78*	11	4	-1	26	-26	14%
O=C(OCc1ccc([N+](=O)[O-])cc1Cl)c1cnccn1	12	0	1	0	-3	3	.
Cc1cc(N2CCN(C)CC2)nc2ccc(NC(=S)N3CCN(c4ccc(Cl)cc4)CC3)cc12	2	10	.	-1	.	.	.
O=C(CSc1nnc2ccccn12)NNC(=O)c1ccccc1	-1	-9	-3	0	-24	24	.
COc1cccc(-c2noc(N)c2C#N)c1	63*	-7	-2	4	-11	11	7%
CSc1nc(-c2ccccc2)nc(NC(=O)C(C)C)c1C(C)=O	5	-1	4	-1	45	-45	.
Cc1cc(Nc2ccccc2)nc2cc(O)ccc12	74*	6	.	-2	25	-25	10%
OCC[C@@H]1C[C@H](O)[C@@H](O)[C@@]2(CCc3ccccc3CO2)O1	52*	6	.	2	7	-7	7%
CSc1nnc(-c2cc3c(-c4ccccc4)nn(C)c3s2)n1C	52*	-3	3	-2	1	-1	8%
